MT1-MMP act inh: blocks activation of human MT1-MMP; HT1080 RFP-PRO-GFP cells, GFP/RFP ratio fluorescence, overnight; percent of plate control window, DMSO zero; GFP/RFP ratio change, % at 20 µM; 360,000 tested, 0.061% active; AID 651647;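 active = GFP/RFP ratio change of at least 30% with cell ATP level not reduced by more than half and red fluorescence within 50% of control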
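Material: RFP-PRO-GFP reporter HT1080 cells. Dosing: single-point 20 µM compound, 1% DMSO. Controls: DMSO and RFP-L50D-GFP cell wells. Timing: cells overnight before dosing, compound overnight, 37 °C, 5% CO2. Measure: GFP/RFP fluorescence ratio.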
SKN-1 inh: inhibitors of C. elegans SKN-1. C. elegans VP596 Pgst-4::GFP/RFP ratio, acrylamide-induced, 24 h. inhibition, % at 21.8 µM. 360,000 tested, 0.49% active. AID 624304;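 active = interference check ratio from 0.5 to 1.5 plus GFP to RFP signal ratio inhibition reaching or exceeding a fixed threshold, cut at about 30% in these data, passing the limit was not always enough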
PABP FP inh: blocks human PABP binding to poly(A) RNA; fluorescence polarization; AID 2014; 290,000 tested, 1% active; calls only at 35 µM; P11940;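 also: calls also rest on retests at 20 µM and on dose response follow-up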
Target sequence (P11940 whole entry, looked up): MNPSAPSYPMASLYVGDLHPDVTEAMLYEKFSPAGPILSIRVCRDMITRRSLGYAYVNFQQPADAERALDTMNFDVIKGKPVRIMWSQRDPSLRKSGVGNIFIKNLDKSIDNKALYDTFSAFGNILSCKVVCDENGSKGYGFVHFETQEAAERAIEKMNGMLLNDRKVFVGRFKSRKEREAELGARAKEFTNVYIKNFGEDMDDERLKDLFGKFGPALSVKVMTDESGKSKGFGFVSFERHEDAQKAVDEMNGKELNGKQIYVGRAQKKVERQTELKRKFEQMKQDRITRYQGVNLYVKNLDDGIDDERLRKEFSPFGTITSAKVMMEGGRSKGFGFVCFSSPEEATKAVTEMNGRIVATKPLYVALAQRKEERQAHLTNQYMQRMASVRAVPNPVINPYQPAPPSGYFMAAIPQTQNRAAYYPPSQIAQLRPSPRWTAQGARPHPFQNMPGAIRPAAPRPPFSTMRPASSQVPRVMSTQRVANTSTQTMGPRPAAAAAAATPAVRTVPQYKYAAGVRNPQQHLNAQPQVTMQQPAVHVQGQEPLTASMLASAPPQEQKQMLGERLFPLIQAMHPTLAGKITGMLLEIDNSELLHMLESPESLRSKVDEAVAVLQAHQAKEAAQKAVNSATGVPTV
MLLE-PAM2 inh: blocks PAM2 peptide binding to the PABP1 MLLE domain; 360,000 tested, 0.36% active; GST-MLLE / FITC-PAM2 fluorescence polarization; inhibition, % at 20 µM; in the data active = inhibition above about 35%, passing the limit was not always enough;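 also: plate controls were DMSO wells with GST-MLLE for no effect and wells lacking GST-MLLE protein for full effect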
eIF4H FP inh: inhibitors of RNA binding by human eIF4H; 290,000 tested, 0.94% active; eIF4H fluorescence polarization binding assay; inhibition, % at 35 µM; Q15056;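 also: calls also rest on retests at 20 µM and on dose response follow-up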
Starred values were filed as active, the others as inactive; i = inactive; ? = inconclusive; · = no result shown; + = active, no number. A selection: hits, their analogues and other compounds. The true share with any hit is near 1.8%. Unless noted, no rule for the calls is given here.

SMILES | MT1-MMP act inh | SKN-1 inh | PABP FP inh | MLLE-PAM2 inh | eIF4H FP inh
O=C(NCCCN1CCOCC1)c1ccc2c(c1)N(Cc1ccc(Cl)cc1)C(=O)c1ccccc1S2=O (stereo unspecified) | 0 | 5 | i | 1 | -5
O=C(CSc1ccc(-c2ccco2)nn1)c1ccc(F)cc1 | 8 | 8 | + | 33 | 90
Cc1ccc(N=Cc2c(C)[nH]n(-c3ccccc3)c2=O)nc1 | 6 | 6 | i | 2 | -1
CN1CC=C2C(C#N)=C(N)C(C#N)(C#N)C(c3cccc(Cl)c3Cl)C2C1 (stereo unspecified) | -46 | 7 | i | 55 | 122*
COCCn1c(SCC(=O)c2c(N)n(C)c(=O)n(C)c2=O)nc2ccccc21 | -1 | 4 | + | -1 | 3.0*
O=c1c2cc(N3CCOCC3)ccc2[nH]c(=S)n1Cc1ccc(Cl)cc1 | 3 | -4 | i | -85 | 4
COc1ccc(C(C)(NC(C)=O)c2nc(-c3ccc(F)cc3OC)cs2)cc1 (stereo unspecified) | -4 | 11 | · | -13 | ·
O=C(Nc1ccc2c(c1)OCCO2)C(c1ccccc1)n1c(=O)c(-c2ccco2)nc2ccccc21 (stereo unspecified) | -6 | 8 | · | · | ·
Fc1ccc(-c2nnc(Cc3nnc(-c4ccc(F)cc4)o3)o2)cc1 | -8 | -11 | i | -15 | -2
CCOc1ccc(C2C(C#N)=C(N)N(c3sc4c(c3C#N)CCCC4)C3=C2C(=O)CCC3)cc1 (stereo unspecified) | -4 | 13 | + | -24 | ?
Cn1c(=O)c(NCCc2ccccc2)c2c3c(cccc31)C(=O)c1ccccc1-2 | -67 | 46 | + | i | 128*
O=c1[nH]cc(S(=O)(=O)N2CCCc3ccccc32)c(=O)[nH]1 | 3 | 15 | · | -2 | ·
COc1ccccc1CNC(=O)C(=O)NCC1OCCCN1S(=O)(=O)c1cccs1 (stereo unspecified) | -1 | 6 | i | -9 | 20
Cc1onc(-c2c(F)cccc2Cl)c1C(=O)Nc1c(C)n(C)n(-c2ccccc2)c1=O | 9 | 11 | i | 10 | -8
COc1ccccc1CCC(=O)N1CCN(S(=O)(=O)c2cc(C(F)(F)F)ccc2Cl)CC1 | -4 | -27 | · | -9 | ·
C[C@@H]1CN([C@H](C)CO)C(=O)Cc2cc(NC(=O)CCC(F)(F)F)ccc2O[C@@H]1CN(C)S(=O)(=O)c1ccccc1 | 1 | 9 | · | -6 | ·
CC(=O)c1ccc(S(=O)(=O)Nc2ccc(C(=O)NCCCn3ccnc3)cc2)cc1 | 8 | 5 | · | 5 | ·
CCOc1cc(CNc2ccc(O)cc2)ccc1OCc1ccc(Cl)cc1Cl | 8 | 41* | i | -11 | 42
CCC(c1nnnn1Cc1ccco1)N(Cc1ccccc1OC)Cc1cc2cc(C)ccc2[nH]c1=O (stereo unspecified) | -26 | 32 | i | -20 | -5
c1ccc2c(c1)CCN(C1=Nc3cccc4cccc1c34)C2 | 38 | 49* | i | -17 | ?
CCOC(=O)c1c(N)sc(=S)c2c1CCC2 | 0 | 19 | + | 41* | 33*
CCCCc1c(O)nc(SCCN(C)C)n(-c2ccccc2)c1=O | -1 | -17 | i | 38* | -14
O=C(COC(=O)c1cncc(Br)c1)Nc1nnc(-c2ccccc2)o1 | 0 | -18 | i | -11 | 70*
c1ccc(C2=NNC(c3ccccn3)=NN2)nc1 | -2 | -7 | i | 43* | 7
CCCCCCCCCCCCCCCC[n+]1ccc(/C=N/O)cc1 | -39 | 43* | i | 4 | 13
SMILES | MT1-MMP act inh | SKN-1 inh | PABP FP inh | MLLE-PAM2 inh | eIF4H FP inh
Cc1cc(O)c(-c2cc(O)c(C)cc2O)cc1O | 6 | 0 | i | 48* | 1
CCCCn1c(-c2cccnc2)nc2cc3[nH]c(=O)c(C(C)C)nc3cc21 | -8 | 7 | + | -30 | 76
Oc1ccc(C=Nc2ccc3ncccc3c2)c(O)c1 | · | · | + | · | 81*
O=C(NCC1CC1)c1ccc2c(c1)S(=O)(=O)c1cc(Cl)ccc1C2=O | 1 | 24 | · | -1 | ·
COc1cc2cc(/C=C/C(=O)c3ccco3)c(Cl)nc2cc1OC | -36 | 12 | + | -35 | 77*
CCn1c2ccccc2c2nnc(SCc3ccc(C(=O)OC)o3)nc21 | 7 | 13 | i | 41* | -3
CCN(CC)C(=O)CSc1nnc2nnc3cc(C)ccc3n12 | -4 | -20 | ? | 40* | ?
Cc1ccc(N2C(=O)CC(SCC(=O)Nc3ccc(S(N)(=O)=O)cc3)C2=O)cc1 (stereo unspecified) | 6 | 7 | i | 42* | 1
CN(CC(=O)Nc1ccccc1Cl)C(=O)COC(=O)c1ccc([N+](=O)[O-])s1 | 0 | 12 | · | -3 | ·
CCOc1ccc(NC(=O)C2=NN(c3ccccc3)C(=O)CC2)cc1S(=O)(=O)N1CCCCC1 | -1 | -11 | · | -14 | ·
CCOC(=O)C1=CCC(c2cc3ccc(OC)cc3n2C(=O)OC(C)(C)C)NC1 (stereo unspecified) | 6 | 4 | · | · | ·
CC(C)C(NC(=O)c1ccc(C(C)(C)C)cc1)C(=O)NC1=NCCS1 (stereo unspecified) | 5 | 7 | i | 16 | -9
O=C1NN(c2ccc(F)cc2)C(=O)/C1=C\C=C\c1ccco1 | 2 | 2 | + | 0 | 88*
O=C(Nc1ccncc1)c1ccc(Cl)c(S(=O)(=O)N2CCCC2)c1 | -3 | -8 | · | 6 | ·
COc1cc([N+](=O)[O-])ccc1-c1ccc(/C=N/NC(=O)OC(C)(C)C)o1 | -5 | -9 | i | -28 | 37
COc1cc([N+](=O)[O-])ccc1-c1ccc(/C=N/NC(N)=O)o1 | -45 | 1 | + | -97 | 65
COC(=O)c1ccc2c(=O)n(NC(=O)C(c3ccccc3)c3ccccc3)c(=S)[nH]c2c1 | 1 | -27 | i | 38* | 3
CC(C)(C)n1nc2c(c1NC(=O)COc1ccc(Cl)cc1)CS(=O)(=O)C2 | 1 | -14 | + | 7 | +
CC(C)CC(C(=O)Nc1oc(-c2ccco2)c(-c2ccco2)c1C#N)N1C(=O)c2ccccc2C1=O (stereo unspecified) | -13 | -2 | + | -14 | 82*
CCC1c2ccc(C)n2CCN1C(=O)Nc1ccccc1C(=O)OC (stereo unspecified) | -17 | -1 | + | 24 | 132
O=C(O)CCn1c(-c2ccccn2)nc2ccccc21 | 1 | -9 | i | -4 | 91*
Cc1cc(NC(=S)Nc2cccnc2)ccc1Br | 4 | -13 | i | 34 | -6
O=C(O)c1ccc(NC2=C/C(=N/S(=O)(=O)c3ccccc3)c3ccccc3C2=O)cc1 | -2 | 5 | i | 21 | 9
C[C@H]1CN([C@@H](C)CO)C(=O)CCCn2nncc2CO[C@@H]1CN(C)C(=O)c1ccncc1 | 3 | -3 | · | 3 | ·
Fc1ccc(Nc2nc(NCc3cccs3)nc3ccsc23)cc1 | -12 | 15 | · | -2 | ·
O=C(CNCc1ccncc1)Nc1cc(S(=O)(=O)N2CCCCC2)ccc1Cl | -4 | -3 | i | -40 | 104*
O=C(O)c1ccc(/C=N/NC(=O)c2ccc(CN3c4cccc5cccc(c45)S3(=O)=O)cc2)cc1 | 2 | 9 | i | -8 | 59*
